Source: PubChem BioAssay (several laboratories)
PostGolgi ctrl: growth of the yeast control strain, post-Golgi counter-screen; inhibition, % at 10 µM; 98,000 tested, 5% active; AID 738; efflux-deficient yeast background strain, growth absorbance A615, 16 h
EphB4 ephrin blk: blocks human EphB4 binding to ephrin-B2; inhibition, % at 7 µM; 97,000 tested, 0.15% active; EphB4 LBD / TNYL-RAW-Alexa532 peptide, fluorescence polarization; P54760;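 active means inhibition above the screen-wide mean inhibition plus 3 SD, cut at about 15% in these data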;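 further: 0% = DMSO wells and 100% = excess unlabeled TNYL-RAW peptide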
PLK1 kinase inh: PLK1 (human) kinase inhibition; AID 619; P53350; 97,000 tested, 0.53% active; inhibition, % at 10 µM; recombinant PLK1 kinase, TR-FRET peptide phosphorylation;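 active means inhibition of 50% or more in the single-concentration screen; inactive means inhibition below 50%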;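 further: 0% = DMSO max control and 100% = H-89 dihydrochloride min control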
Target sequence (P53350 whole entry, looked up): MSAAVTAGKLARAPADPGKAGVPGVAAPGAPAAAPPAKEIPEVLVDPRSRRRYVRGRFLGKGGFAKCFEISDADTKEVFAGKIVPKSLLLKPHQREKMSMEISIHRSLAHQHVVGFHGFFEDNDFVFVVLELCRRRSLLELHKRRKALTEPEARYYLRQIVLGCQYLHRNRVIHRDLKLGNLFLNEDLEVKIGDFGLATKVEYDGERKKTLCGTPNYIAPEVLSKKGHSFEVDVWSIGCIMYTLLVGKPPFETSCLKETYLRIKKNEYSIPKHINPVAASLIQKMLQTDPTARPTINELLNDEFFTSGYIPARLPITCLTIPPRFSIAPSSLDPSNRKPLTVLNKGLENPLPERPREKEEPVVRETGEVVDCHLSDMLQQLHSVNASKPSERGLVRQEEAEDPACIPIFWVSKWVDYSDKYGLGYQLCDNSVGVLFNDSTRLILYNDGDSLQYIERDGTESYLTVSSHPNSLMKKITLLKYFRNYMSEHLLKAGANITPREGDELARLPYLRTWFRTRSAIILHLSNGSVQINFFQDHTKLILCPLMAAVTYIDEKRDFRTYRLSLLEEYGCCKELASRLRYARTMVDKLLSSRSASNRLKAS
PostGolgi yeast: growth inhibition of a yeast mutant, post-Golgi transport screen | post-Golgi transport phenotypic cell assay | inhibition, % at 10 µM | 98,000 tested, 0.9% active | AID 739;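 further: yeast cells grown in 1536-well plates; yeast grown about 18 h at 30C before absorbance read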
PLK1 PBD inh: inhibitors of human Plk1 polo box domain binding; P53350; Plk1 PBD phosphopeptide binding, fluorescence polarization; inhibition, %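 (tested at about 20 µM)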; 97,000 tested, 0.13% active; AID 693; in the data active means inhibition above about 34%, passing the limit was not always enough
HIV Rev-RRE inh: inhibitors of HIV-1 Rev-RRE RNA interaction; Rev peptide-RRE RNA binding, FRET; inhibition, % at 8 µM; P05866; 97,000 tested, 0.79% active;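 active means inhibition above the screen-wide mean plus 3 SD, cut at about 35% in these data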;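 further: 0% = median DMSO wells and 100% = median Neomycin B control wells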
Target sequence (P05866 whole entry, looked up): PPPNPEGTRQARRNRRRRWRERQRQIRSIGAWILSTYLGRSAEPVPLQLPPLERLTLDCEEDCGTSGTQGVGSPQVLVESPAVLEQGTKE
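Assay system: Rev peptide and RRE RNA, both fluorescently labelled; times: 5 min preincubation and 15 min binding, 25 °C; detection: FRET, ex 480 nm, em 540 and 671 nm; read-out basis: % inhibition from 671/540 nm acceptor-to-donor ratio, scaled between controls; benchmarks: DMSO low control, neomycin B high control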
The depositor's hits bear a star. The list is not random: actives were taken first. Their share in the collection is about 6.4%. Unless noted, no stated cut-off is given here; in the data, active means inhibition above about 30%; inactive means the rest.

How did Nc1c(C(=O)NCc2ccc(F)cc2)c2nc3ccccc3nc2n1CCCN1CCOCC1 do in these assays?
PostGolgi ctrl: 73*; EphB4 ephrin blk: 3; PLK1 kinase inh: -6; PostGolgi yeast: 101*; PLK1 PBD inh: -9; HIV Rev-RRE inh: 9

How did CCc1nnc(NC(=O)CSc2nnc(-c3c[nH]c4ccccc34)n2CC)s1 do in these assays?
PostGolgi ctrl: 9; EphB4 ephrin blk: 5; PLK1 kinase inh: -8; PostGolgi yeast: 1; PLK1 PBD inh: 15; HIV Rev-RRE inh: 6

Results for O=C(CSc1nnc(C2COc3ccccc3O2)o1)N1CCOCC1 (centres undefined) ?
PostGolgi ctrl: 1; EphB4 ephrin blk: 0; PLK1 kinase inh: -6; PostGolgi yeast: 1; PLK1 PBD inh: -25; HIV Rev-RRE inh: 3

How did CC1(C)C2CCC13CS(=O)(=O)N[C@@H]3C2 (some centres undefined) do in these assays?
PostGolgi ctrl: 28; EphB4 ephrin blk: 0; PLK1 kinase inh: -1; PostGolgi yeast: 9; PLK1 PBD inh: 6; HIV Rev-RRE inh: 5

How did Cc1ccccc1NC(=O)c1ccc(NC(=O)c2ccco2)cc1 do in these assays?
PostGolgi ctrl: 10; EphB4 ephrin blk: -1; PLK1 kinase inh: -17; PostGolgi yeast: 0; PLK1 PBD inh: -4; HIV Rev-RRE inh: 10

Results for Cc1ccccc1C1CC(c2ccc(Br)cc2)Nc2nc(N)nn21 (centres undefined) ?
PostGolgi ctrl: -7; EphB4 ephrin blk: 1; PLK1 kinase inh: -3; PostGolgi yeast: -1; PLK1 PBD inh: 0; HIV Rev-RRE inh: 5

How did Cc1cccc(-c2noc(-c3ccccc3C(=O)NCC3CCCO3)n2)c1 (centres undefined) do in these assays?
PostGolgi ctrl: 31*; EphB4 ephrin blk: 6; PLK1 kinase inh: -6; PostGolgi yeast: -3; PLK1 PBD inh: 21; HIV Rev-RRE inh: 8

What do the screens show for `CCOc1ccc(S(=O)(=O)Nc2ccc(F)cc2)c(C)c1C`?
PostGolgi ctrl: 55*; EphB4 ephrin blk: 1; PLK1 kinase inh: -3; PostGolgi yeast: -14; PLK1 PBD inh: -8; HIV Rev-RRE inh: 17

Results for CCCCC(CCC(=O)Nc1ccccc1C(=O)OCC)C(=O)O (centres undefined) ?
PostGolgi ctrl: 29; EphB4 ephrin blk: 1; PLK1 kinase inh: -12; PostGolgi yeast: 2; PLK1 PBD inh: -2; HIV Rev-RRE inh: 1

Results for Clc1cccc2sc(-c3nnc(-c4ccccc4)o3)c(Cl)c12 ?
EphB4 ephrin blk: -3; PLK1 kinase inh: -27; PLK1 PBD inh: 12; HIV Rev-RRE inh: 6

What do the screens show for `Cc1cc(C)cc(C(=O)N(NC(=O)Nc2ccc(Cl)cc2)C(C)(C)C)c1`?
PostGolgi ctrl: 4; EphB4 ephrin blk: 8; PLK1 kinase inh: -7; PostGolgi yeast: 13; PLK1 PBD inh: 4; HIV Rev-RRE inh: 7

What do the screens show for `O=C1c2ccccc2C(=O)N1CCCCn1c(=O)oc2ccccc21`?
PostGolgi ctrl: 44*; EphB4 ephrin blk: 0; PLK1 kinase inh: -8; PostGolgi yeast: 4; PLK1 PBD inh: 41; HIV Rev-RRE inh: 5

How did COc1cc(/C=C2\SC(c3ccc(C)cc3)=NC2=O)cc(OC)c1OC do in these assays?
PostGolgi ctrl: -5; EphB4 ephrin blk: -8; PLK1 kinase inh: -13; PostGolgi yeast: 6; PLK1 PBD inh: -6; HIV Rev-RRE inh: 51*

How did O=c1cc(CN2CCN(c3ccccc3)CC2)c2c(ccc3ccccc32)o1 do in these assays?
PostGolgi ctrl: 32*; EphB4 ephrin blk: -2; PLK1 kinase inh: -2; PostGolgi yeast: 6; PLK1 PBD inh: 35; HIV Rev-RRE inh: 8

Results for CCn1c(CSc2nnc(-c3ccoc3C)n2C)nc2cc(S(=O)(=O)N(C)C)ccc21 ?
PostGolgi ctrl: 38*; EphB4 ephrin blk: 2; PLK1 kinase inh: -4; PostGolgi yeast: -5; PLK1 PBD inh: -6; HIV Rev-RRE inh: 8

How did O=C1N=C(N2CCOCC2)S/C1=C/c1cccs1 do in these assays?
PostGolgi ctrl: 13; EphB4 ephrin blk: 0; PLK1 kinase inh: -4; PostGolgi yeast: 9; PLK1 PBD inh: -21; HIV Rev-RRE inh: 3

Results for CN(C)c1ccc(C(=O)c2ccccc2)cc1 ?
PostGolgi ctrl: -5; EphB4 ephrin blk: -2; PLK1 kinase inh: -9; PostGolgi yeast: -1; PLK1 PBD inh: 6; HIV Rev-RRE inh: 0

How did CCn1ncc(C2=NOC(C(=O)Nc3cccc(C(C)=O)c3)C2)c1C (centres undefined) do in these assays?
PostGolgi ctrl: 0; EphB4 ephrin blk: 4; PLK1 kinase inh: -8; PostGolgi yeast: 20; PLK1 PBD inh: -27; HIV Rev-RRE inh: 5

Results for N#Cc1nc(COc2ccc(-c3ccccc3)cc2)oc1NCCCN1CCOCC1 ?
PostGolgi ctrl: 16; EphB4 ephrin blk: -3; PLK1 kinase inh: 4; PostGolgi yeast: 78*; PLK1 PBD inh: -4; HIV Rev-RRE inh: 4

How did CCCC1CCc2c(sc(N)c2C(N)=O)C1 (centres undefined) do in these assays?
PostGolgi ctrl: 8; EphB4 ephrin blk: 7; PLK1 kinase inh: -2; PostGolgi yeast: 31*; PLK1 PBD inh: -16; HIV Rev-RRE inh: 6

What do the screens show for `O=C(CSc1ncnc2c1oc1ccccc12)NCc1ccc(F)cc1`?
PostGolgi ctrl: 13; EphB4 ephrin blk: 1; PLK1 kinase inh: -10; PostGolgi yeast: -15; PLK1 PBD inh: 14; HIV Rev-RRE inh: -4

What do the screens show for `Clc1ccc(Nc2ncnc3ccc(Br)cc23)cc1`?
PostGolgi ctrl: 33*; EphB4 ephrin blk: 2; PLK1 kinase inh: -10; PostGolgi yeast: -3; PLK1 PBD inh: -3; HIV Rev-RRE inh: 0

How did O=C(O)CNC(=O)C1COc2ccccc2O1 (centres undefined) do in these assays?
PostGolgi ctrl: 13; EphB4 ephrin blk: -2; PLK1 kinase inh: -14; PostGolgi yeast: 0; PLK1 PBD inh: -25; HIV Rev-RRE inh: 9

Results for Cc1ccccc1-n1nc(C)c2cc(C(=O)N3CCN(S(=O)(=O)c4ccc(F)cc4)CC3)sc21 ?
PostGolgi ctrl: 19; EphB4 ephrin blk: 4; PLK1 kinase inh: -13; PostGolgi yeast: 37*; PLK1 PBD inh: -10; HIV Rev-RRE inh: 5

What do the screens show for `O=C(NCc1ccc(F)cc1)C1CCC(=O)N1C1CCCCC1` (centres undefined)?
PostGolgi ctrl: 35*; EphB4 ephrin blk: -4; PLK1 kinase inh: -3; PostGolgi yeast: -3; PLK1 PBD inh: -35; HIV Rev-RRE inh: 1

How did CC(=O)OC1(C(F)(F)F)Oc2ccccc2NC1=O (centres undefined) do in these assays?
PostGolgi ctrl: 44*; PostGolgi yeast: 13

How did O=C(Nc1ccc2oc(-c3ccccc3)nc2c1)c1ccncc1 do in these assays?
PostGolgi ctrl: 5; EphB4 ephrin blk: 0; PLK1 kinase inh: -11; PostGolgi yeast: 0; PLK1 PBD inh: 5; HIV Rev-RRE inh: 8
